The source made the active and inactive calls. No cut-off for these calls is given here. Bounds are passed on as bounds.

Data set [1] deals with Mus musculus. The data set is described as follows: Immunomodulatory activity in C57BL/6 mouse assessed as induction of lymphopenia at 10 mg/kg, po after 6 hrs by complete blood count analysis. The format is functional. In short, it runs like this: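 Pro-drug alcohol given to mouse as a single oral dose of 10 mg/kg. Redistribution of circulating lymphocytes was measured 6 h post-dose and reported as percent lymphopenia.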

For data set [2], the system named is Mus musculus. The data set is described as follows: Metabolic stability in C57BL/6 mouse assessed as alcohol pro-drug to phosphate drug conversion at 10 mg/kg, po after 6 hrs. The conditions noted are these: in vivo. The format is ADME, organism-based. The arrangement: dose 10 mg/kg, route oral. An outline of the steps:
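Alcohol pro-drug dosed orally to mouse at 10 mg/kg. At 6 h, the amount converted in vivo to the phosphate was determined and expressed as percent conversion of alcohol to phosphate.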

Data set [3] concerns the target T1, Sphingosine 1-phosphate receptor 1 (Homo sapiens, UniProt P21453). The data set is described as follows: Displacement of [33P]sphingosine-1-phosphate from human S1P1 receptor expressed in HEK293T cells after 60 mins by scintillation counting. The format is cell-based, HEK-293T.
The target of data set [4] is T2, Sphingosine 1-phosphate receptor 3 (Homo sapiens, UniProt Q99500). The data set is described as follows: Displacement of [33P]sphingosine-1-phosphate from human S1P3 receptor expressed in HEK293T cells after 60 mins by scintillation counting. The format is cell-based, HEK-293T.
T2 sequence (Q99500 whole entry): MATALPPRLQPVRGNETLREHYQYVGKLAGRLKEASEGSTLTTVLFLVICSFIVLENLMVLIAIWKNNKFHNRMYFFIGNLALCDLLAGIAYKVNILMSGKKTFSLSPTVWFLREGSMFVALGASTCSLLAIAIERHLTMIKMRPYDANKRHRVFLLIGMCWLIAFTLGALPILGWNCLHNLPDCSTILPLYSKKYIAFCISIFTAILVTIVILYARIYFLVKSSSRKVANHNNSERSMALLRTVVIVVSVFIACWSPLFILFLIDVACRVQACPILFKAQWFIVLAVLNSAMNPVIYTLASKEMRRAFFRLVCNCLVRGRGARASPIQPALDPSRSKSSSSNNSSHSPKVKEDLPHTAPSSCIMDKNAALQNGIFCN
Data set [5] is filed under the species Homo sapiens. The data set is described as follows: Selectivity ratio of IC50 for human S1P3 receptor to IC50 for human S1P1 receptor by [33P]sphingosine-1-phosphate displacement assay.
The target in data set [6] is T3, Sphingosine 1-phosphate receptor 4 (Homo sapiens, UniProt O95977).
T3 sequence (O95977 whole entry): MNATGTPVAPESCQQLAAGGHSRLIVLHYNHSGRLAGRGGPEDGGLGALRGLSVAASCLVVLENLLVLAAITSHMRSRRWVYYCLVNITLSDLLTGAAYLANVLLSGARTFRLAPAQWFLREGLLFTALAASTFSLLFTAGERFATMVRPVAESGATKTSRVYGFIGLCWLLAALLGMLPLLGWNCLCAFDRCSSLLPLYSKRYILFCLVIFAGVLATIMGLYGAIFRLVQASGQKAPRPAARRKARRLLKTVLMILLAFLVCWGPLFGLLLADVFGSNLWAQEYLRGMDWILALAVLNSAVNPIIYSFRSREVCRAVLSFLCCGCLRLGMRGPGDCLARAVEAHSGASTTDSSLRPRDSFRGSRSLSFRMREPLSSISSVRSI
Kind of data set: Displacement of [33P]sphingosine-1-phosphate from human S1P4 receptor expressed in HEK293T cells after 60 mins by scintillation counting. The format is cell-based, HEK-293T.

Data set [7] addresses Sphingosine 1-phosphate receptor 5 (Homo sapiens, UniProt Q9H228). The data set is described as follows: Displacement of [33P]sphingosine-1-phosphate from human S1P5 receptor expressed in HEK293T cells after 60 mins by scintillation counting. The format is cell-based, HEK-293T.
The species entered for data set [8] is Homo sapiens. The data set is described as follows: Selectivity ratio of EC50 for human S1P3 receptor to EC50 for human S1P1 receptor by gamma-[35S]GTP binding assay. Format: functional.
The target of data set [9] is T1, Sphingosine 1-phosphate receptor 1. Kind of data set: Agonist activity at human S1P1 receptor expressed in HEK293T cells assessed as stimulation of gamma-[35S]GTP binding after 30 mins by scintillation counting.
Data set [10] addresses T2, Sphingosine 1-phosphate receptor 3. Kind of data set: Agonist activity at human S1P3 receptor expressed in HEK293T cells assessed as stimulation of gamma-[35S]GTP binding after 30 mins by scintillation counting.
The target of data set [11] is T1, Sphingosine 1-phosphate receptor 1. The data set is described as follows: Ratio of compound IC50 to PPI-4667-P IC50 for human S1P1 receptor expressed in HEK293T cells. Format: cell-based. The conditions noted are these: HEK-293T.
In data set [12] the test system is Mus musculus. The data set is described as follows: Immunomodulatory activity in C57BL/6 mouse assessed as induction of lymphopenia at 0.3 to 10 mg/kg, po after 6 hrs by complete blood count analysis. Format: functional, organism-based. In short, it runs like this: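 Mouse given a single oral dose of the pro-drug alcohol at 0.3, 1.0, 3.0 or 10.0 mg/kg alongside a vehicle group. Circulating lymphocyte redistribution was measured 6 h post-dose and expressed as lymphopenia relative to vehicle.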

T1 sequence (P21453 whole entry): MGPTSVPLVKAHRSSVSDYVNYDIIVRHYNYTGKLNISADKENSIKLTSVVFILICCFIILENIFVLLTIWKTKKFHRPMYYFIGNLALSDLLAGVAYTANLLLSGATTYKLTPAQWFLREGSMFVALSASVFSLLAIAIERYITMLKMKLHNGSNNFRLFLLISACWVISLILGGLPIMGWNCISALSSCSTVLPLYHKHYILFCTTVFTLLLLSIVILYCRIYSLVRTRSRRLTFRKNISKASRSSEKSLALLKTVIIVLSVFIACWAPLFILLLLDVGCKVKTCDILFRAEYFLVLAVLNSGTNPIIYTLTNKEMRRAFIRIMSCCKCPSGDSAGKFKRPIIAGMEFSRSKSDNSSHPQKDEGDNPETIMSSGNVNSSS
Chain of Sphingosine 1-phosphate receptor 5 (Q9H228 whole entry): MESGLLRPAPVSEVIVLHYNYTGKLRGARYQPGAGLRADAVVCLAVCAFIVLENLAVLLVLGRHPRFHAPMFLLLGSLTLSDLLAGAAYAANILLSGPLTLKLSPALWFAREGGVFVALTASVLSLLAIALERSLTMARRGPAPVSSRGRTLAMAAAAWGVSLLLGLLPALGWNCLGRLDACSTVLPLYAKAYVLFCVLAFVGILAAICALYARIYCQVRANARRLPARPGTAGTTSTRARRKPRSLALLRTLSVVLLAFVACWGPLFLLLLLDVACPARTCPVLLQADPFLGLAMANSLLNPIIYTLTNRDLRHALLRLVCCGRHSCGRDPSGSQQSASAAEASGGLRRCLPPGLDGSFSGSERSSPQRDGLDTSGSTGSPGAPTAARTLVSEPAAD

For the compound `C[C@](N)(CO)C(=O)Nc1ccc(SCCc2ccc(-c3ccccc3)cc2)cc1`, the Activity in the data set with Mus musculus [1] stood at 21%.

Take `C[C@](N)(CO)C(=O)Nc1ccc(C(=O)CCc2ccc(-c3ccccc3)cc2)cc1`: the values for the Activity in the data set with Mus musculus [1] and in the data set with Mus musculus [2] were 84% and 40%, respectively.

Usually IC50 stands for the concentration at which inhibition is half-maximal. A lower IC50 goes with higher potency. Turning to `C[C@](N)(COP(=O)(O)O)C(=O)Nc1ccc(OCCc2ccc(-c3ccccc3)cc2)c(Br)c1`, the values for the 50% inhibitory concentration (IC50) in data set [3] and in [4] were 1.3 nM and 1000 nM, respectively. The Ratio IC50 in the data set filed under Homo sapiens [5] came to 769.

In the case of `C[C@](N)(CO)C(=O)Nc1ccc(C(=O)NCc2ccc(-c3ccccc3)cc2)cc1`, the Activity with Mus musculus [1] was 32%.

What is called EC50 is the concentration that produces a half-maximal response. As to `C[C@](N)(COP(=O)(O)O)C(=O)Nc1ccc(OCCc2ccc(-c3ccccc3)cc2)c(C(F)(F)F)c1`, the IC50 turned out to be 0.24 nM in data set [3], 4500 nM in [4], 3.4 nM in data set [6] and 87.2 nM in data set [7]. Besides, the Ratio IC50 in the data set filed under Homo sapiens [5] came out at 18800. In the data set filed under Homo sapiens [8], the Ratio EC50 was above 2080. Moreover, the EC50 in [9] is 1.44 nM; in [10], above 3000 nM.

As to `C[C@](N)(COP(=O)(O)O)c1nc(-c2ccc(OCCc3ccc(-c4ccccc4)cc3)c(C(F)(F)F)c2)c[nH]1`, the Activity with Mus musculus [1] came to 64%; with Mus musculus [2], 6.8%. Also, the 50% inhibitory concentration (IC50) is 9.4 nM in [3], above 100000 nM in [4], 6.5 nM in [6] and 184 nM in data set [7]. Further, in the data set listed under Homo sapiens [5], the Ratio IC50 was above 10000. Further, in the data set listed under Homo sapiens [8], the Ratio EC50 was above 134. Besides, the 50% effective concentration (EC50) in data set [9] is 22.4 nM; in [10], above 3000 nM.

`COC(=O)c1cc(NC(=O)[C@@](C)(N)COP(=O)(O)O)ccc1OCCc1ccc(-c2ccccc2)cc1`: the half-inhibitory concentration (IC50) in data set [3] is 21 nM; in [4], above 10000 nM. Besides, the Ratio IC50 in the data set filed under Homo sapiens [5] was above 476.

For the compound `CNC(=O)c1cc(NC(=O)[C@@](C)(N)COP(=O)(O)O)ccc1OCCc1ccc(-c2ccccc2)cc1`, the half-inhibitory concentration (IC50) was 500 nM in [3] and above 1000 nM in data set [4].

On to `C[C@](N)(COP(=O)(O)O)C(=O)Nc1ccc(OCCc2ccc(-c3ccccc3)cc2)c(Cl)c1`, for which the IC50 turned out to be 0.8 nM in [3] and 285 nM in data set [4]. In the data set filed under Homo sapiens [5], the Ratio IC50 was found to be 356.

As for `Cc1cc(NC(=O)[C@@](C)(N)COP(=O)(O)O)ccc1OCCc1ccc(-c2ccccc2)cc1`, the IC50 in [3] worked out at 6 nM; in data set [4], 3250 nM. In addition, the Ratio IC50 in the data set listed under Homo sapiens [5] amounted to 542.

As for `C[C@](N)(COP(=O)(O)O)C(=O)Nc1ccc(C(=O)CCc2ccc(-c3ccccc3)cc2)cc1`, the IC50 in data set [3] is 4.14 nM; in data set [4], 3800 nM; in data set [6], 13.1 nM; in [7], 1360 nM. In the data set filed under Homo sapiens [5], the Ratio IC50 is 917. Moreover, in the data set filed under Homo sapiens [8], the Ratio EC50 was above 164. Moreover, the concentration giving a half-maximal response (EC50) in data set [9] was 18.3 nM; in data set [10] it was above 3000 nM.

Consider `C[C@](N)(COP(=O)(O)O)C(=O)Nc1ccc(OCCc2ccc(-c3ccccc3)cc2)c(C#N)c1`, for which the IC50 was determined as 3.4 nM in data set [3] and 2000 nM in [4]. The figures for the Ratio IC50 (in the data set filed under Homo sapiens [5]; in data set [11]) were 588 and 3, respectively.

As to `C[C@](N)(COP(=O)(O)O)C(=O)Nc1ccc(OCCc2ccc(-c3ccccc3)cc2)c(C(N)=O)c1`, the IC50 in data set [3] is 150 nM; in data set [4], above 1000 nM.

Turning to `C[C@](N)(CO)C(=O)Nc1ccc(OCCc2ccc(-c3ccccc3)cc2)cc1`, the Activity in the data set with Mus musculus [2] amounted to 14%.

On to `C[C@](N)(COP(=O)(O)O)C(=O)Nc1ccc(OCCc2ccc(-c3ccccc3)cc2)cc1`, for which the IC50 in [6] came to 10.3 nM; in data set [7], 43.6 nM. Also, the Ratio IC50 in the data set listed under Homo sapiens [5] came to 190. For the same compound, in the data set listed under Homo sapiens [8], the Ratio EC50 is 231. For the same compound, the EC50 in data set [9] turned out to be 0.52 nM; in data set [10] it was 120 nM.

On to `C[C@](N)(COP(=O)(O)O)C(=O)Nc1ccc(OCCc2ccc(-c3ccccc3)cc2)c(C(=O)O)c1`, for which the 50% inhibitory concentration (IC50) in data set [3] and in data set [4] was above 10000 nM in each case.

For `C[C@](N)(CO)c1nc(-c2ccc(OCc3ccc(-c4ccccc4)cc3)c(C(F)(F)F)c2)c[nH]1`, the outcome in the data set with Mus musculus [12] was Active.

Regarding `C[C@](N)(COP(=O)(O)O)c1nc(-c2ccc(OCc3ccc(-c4ccccc4)cc3)cc2)c[nH]1`, the Ratio IC50 in the data set filed under Homo sapiens [5] was determined as 19. For the same compound, the Ratio EC50 in the data set listed under Homo sapiens [8] was 25. In addition, the EC50 in data set [9] was determined as 2.2 nM; in [10], 54.8 nM.

Consider `CCCCCCCCCCCCC/C=C/[C@@H](O)[C@@H](N)COP(=O)(O)O`, for which the IC50 in data set [3] came out at 0.78 nM; in data set [4] it was 0.92 nM; in [6], 1.04 nM. In addition, the EC50 is 5.6 nM in [9] and 2.4 nM in [10].

Take `C[C@](N)(COP(=O)(O)O)c1nc(-c2ccc(OCc3ccc(-c4ccccc4)cc3)c(C(F)(F)F)c2)c[nH]1`: the results for the Activity with Mus musculus [1] and with Mus musculus [2] were 85% and 70.1%, respectively. Further, the half-inhibitory concentration (IC50) is 0.23 nM in [3], 2000 nM in [4], 4.4 nM in data set [6] and 9.6 nM in data set [7]. The Ratio IC50 in the data set listed under Homo sapiens [5] is 8700. The Ratio EC50 in the data set listed under Homo sapiens [8] is above 1850. Besides, the results for the EC50 in data set [9] and in data set [10] were 1.62 nM and above 3000 nM, respectively.

Consider `C[C@](N)(COP(=O)(O)O)C(=O)Nc1ccc(OCCc2ccc(-c3ccccc3)cc2)cc1C(F)(F)F`, for which the IC50 came to 6.4 nM in [3] and 700 nM in data set [4]. For the same compound, in the data set filed under Homo sapiens [5], the Ratio IC50 was 109.

Values taken from ChEMBL document CHEMBL1156167 (Bioorg Med Chem Lett, 2010).
